{"data": "Published values pooled from the literature", "DRD1": "D(1A) dopamine receptor (DRD1, Homo sapiens, UniProt P21728)", "Tyrosine-protein phosphatase YopH": "Tyrosine-protein phosphatase YopH (Yersinia enterocolitica, UniProt P15273)"}
{"Compound": "O=C(O)c1cc(-c2ccc([C@@H]3C[C@@H]4C[C@H]3CN4)cc2)c2ccc(-c3ccc(C(F)(F)F)cc3)cc2c1", "target": "DRD1", "assay": "cell-free assay, radioligand", "endpoint": "Ki", "value": "1.4 to 2.2 µM"}
{"Compound": "CNC(C)C(=O)c1ccccc1 (racemic)", "target": "Sodium-dependent serotonin transporter (SLC6A4, Homo sapiens, UniProt P31645)", "assay": "calcium signal, agonist, fluorescence", "endpoint": "EC50", "value": "24.8 µM"}
{"Compound": "CC(C)CCC[C@@H](C)[C@H]1CC[C@H]2[C@@H]3CC=C4C[C@@H](O)CC[C@]4(C)[C@H]3CC[C@]12C", "target": "hly (Listeria monocytogenes, UniProt P13128)", "assay": "binding", "conditions": "pH 5.5", "endpoint": "Kd", "value": "0.296 µM"}
{"Compound": "C[C@H](N)Cc1ccccc1", "target": "Neuronal acetylcholine receptor subunit alpha-7 (Chrna7, Mus musculus, UniProt P49582)", "assay": "ligand displacement, radioligand", "conditions": "cell membranes", "endpoint": "Ki", "value": "49.7 µM"}
{"Compound": "[Na+].[Na+].[Na+].[O]=[V]([O-])([O-])[O-]", "target": "Tyrosine-protein phosphatase YopH", "assay": "enzyme activity, inhibitor", "endpoint": "Ki", "value": "1.58 µM"}
{"Compound": "CN(C)c1ccc(/C=C/c2cc(/C=C/c3ccc(N(C)C)cc3)n3n[n+](C)nc3n2)cc1", "target": "Tyrosine-protein phosphatase YopH", "assay": "enzyme activity, inhibitor", "endpoint": "IC50", "value": "4.44 µM"}
{"Compound": "NNC(=O)c1ccncc1", "target": "Adenosylmethionine-8-amino-7-oxononanoate aminotransferase (Mycobacterium tuberculosis, UniProt P9WQ81)", "assay": "enzyme activity, inhibitor", "endpoint": "Ki", "value": "> 100 µM"}
{"Compound": "O=C(O)c1cc(-c2ccc([C@H]3C[C@H]4C[C@@H]3NC4=O)cc2)c2ccc(-c3ccc(C(F)(F)F)cc3)cc2c1", "target": "DRD1", "assay": "cell-free assay, radioligand", "endpoint": "Ki", "value": "1.4 to 2.2 µM"}
{"Compound": "CC=C1[C@H]2C=C(C)C[C@]1(N)c1cc(O)c(=O)[nH]c1C2", "target": "Cholinesterase (BCHE, Equus caballus, UniProt P81908)", "assay": "enzyme activity, inhibitor, Ellman", "endpoint": "IC50", "value": "155 µM"}
